One may read the MIC as the least concentration at which growth counts as inhibited. Read a high MIC as a less susceptible organism.

In brackets after ≈: the same amount, converted by molar mass.

In test [1] the test system is Staphylococcus aureus. Nature of the test: Antibacterial activity against vancomycin-resistant Staphylococcus aureus HIP14300 after 20 hrs by broth microdilution assay. Conditions: HIP14300, 20 h. In kind it is functional. In general terms: In broth dilution the organism is exposed to a series of concentrations in liquid medium.
Test [2] relates to Staphylococcus aureus. In words: Antibacterial activity against methicillin-resistant Staphylococcus aureus COL after 20 hrs by broth microdilution assay. The class given is functional.
In test [3] the test system is Staphylococcus epidermidis. Nature of the test: Antibacterial activity against vancomycin-intermediate resistant Staphylococcus epidermidis NRS6 after 20 hrs by broth microdilution assay. Conditions: NRS6, 20 h. In kind it is functional.
For another test, the system named is Streptococcus agalactiae. Nature of the test: Antibacterial activity against Streptococcus agalactiae SGBS005 after 20 hrs by broth microdilution assay. Conditions: SGBS005, 20 h. The class given is functional.
The next test concerns Enterococcus faecium. Nature of the test: Antibacterial activity against vancomycin-resistant Enterococcus faecium ATCC 700221 after 20 hrs by broth microdilution assay. In kind it is functional. Conditions: ATCC 700221, 20 h. An outline of the steps:
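Brain heart infusion broth at 37°C; E. faecium under 5% CO2. Cells at 0.5 McFarland are diluted 1:100 and exposed to serial dilutions (DMSO stocks 1 mM or 1 mg/mL; controls in water).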

A further test relates to Streptococcus pyogenes. Nature of the test: Antibacterial activity against Streptococcus pyogenes H293 after 20 hrs by broth microdilution assay. The class given is functional. Conditions: H293, 20 h.
Test [4] deals with Staphylococcus aureus. In words: Antibacterial activity against vancomycin-intermediate resistant Staphylococcus aureus AR-217 after 20 hrs by broth microdilution assay. In kind it is functional. Conditions: AR-217, 20 h.
In a further test the test system is Streptococcus pneumoniae. Nature of the test: Antibacterial activity against Streptococcus pneumoniae TCH8431 after 20 hrs by broth microdilution assay. In kind it is functional. Conditions: TCH8431, 20 h.
Test [5] relates to Yersinia pestis. Nature of the test: Antibacterial activity against Yersinia pestis Kim D2 after 20 hrs by broth microdilution assay. Conditions: Kim D2, 20 h. The class given is functional.
In the next test the test system is Proteus mirabilis. In words: Antibacterial activity against Proteus mirabilis HM-752 after 20 hrs by broth microdilution assay. In kind it is functional. Conditions: HM-752, 20 h. Put shortly:
(§1)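 Medium is tryptic soy broth, 37°C. Overnight culture is adjusted to 0.5 McFarland, diluted 1:100 and exposed to serial dilutions (test agents from 1 mM or 1 mg/mL DMSO stocks; control antibiotics in water). Incubation lasts 20 h. MIC is the lowest concentration with no visible growth.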

In the next test the test system is Rhodococcus erythropolis. In words: Antibacterial activity against Rhodococcus erythropolis SK121 after 20 hrs by broth microdilution assay. Conditions: SK121, 20 h. The class given is functional. An outline of the steps: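 R. erythropolis grown in brain heart infusion broth at 30°C. A 0.5 McFarland suspension diluted 1:100 is treated with serial dilutions from 1 mM or 1 mg/mL DMSO stocks; control antibiotics are in water.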

The subject of a further test is Corynebacterium striatum. Nature of the test: Antibacterial activity against Corynebacterium striatum FS-1 after 20 hrs by broth microdilution assay. The class given is functional. Conditions: FS-1, 20 h.
For a further test, the system named is Vibrio cholerae. In words: Antibacterial activity against Vibrio cholerae TS D4 after 20 hrs by Todd Hewitt broth broth microdilution method. Conditions: TS D4, 20 h. The class given is functional.
The next test has as its system Salmonella typhi. In words: Antibacterial activity against Salmonella typhi Ty2 after 20 hrs by Todd Hewitt broth broth microdilution method. Conditions: Salmonella enterica. The class given is functional, Salmonella enterica subsp. enterica serovar Typhi str. Ty2.
A further test deals with Francisella tularensis. In words: Antibacterial activity against Francisella tularensis Utah 112 after 20 hrs by broth microdilution assay. In kind it is functional. Conditions: Utah 112, 20 h.
The subject of test [6] is Yersinia pestis. Nature of the test: Antibacterial activity against Yersinia pestis Kuma D7 after 20 hrs by broth microdilution assay. The class given is functional. Conditions: Kuma D7, 20 h.
The test system of the next test is Citrobacter freundii. Nature of the test: Antibacterial activity against Citrobacter freundii 4_7_47CFAA after 20 hrs by broth microdilution assay. The class given is functional. An outline of the steps:
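Brucella broth, 37°C, 5% CO2. Inoculum is 0.5 McFarland diluted 1:100, with serial drug dilutions from DMSO stocks (1 mM or 1 mg/mL) and control antibiotics in water.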

The next test concerns Acinetobacter baumannii. Nature of the test: Antibacterial activity against Acinetobacter baumannii AB5075 after 20 hrs by broth microdilution assay. The class given is functional. Conditions: AB5075, 20 h.
The test system of the next test is Escherichia coli. In words: Antibacterial activity against Escherichia coli DC10B after 20 hrs by broth microdilution assay. The class given is functional. Put shortly:
as §1

A further test has as its system Burkholderia multivorans. In words: Antibacterial activity against Burkholderia multivorans CF2 after 20 hrs by broth microdilution assay. The class given is functional. Conditions: CF2, 20 h. An outline of the steps: as §1
The test system of test [7] is Yersinia pseudotuberculosis. Nature of the test: Antibacterial activity against Yersinia pseudotuberculosis P61 after 20 hrs by broth microdilution assay. The class given is functional. Conditions: P61, 20 h. An outline of the steps: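 Yersinia cultured in tryptic soy broth at 28°C. A 0.5 McFarland suspension diluted 1:100 receives serial dilutions of agents from 1 mM or 1 mg/mL DMSO stocks; control antibiotics are in water.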

On to `CCSSC(=S)N(CC)CC`, for which the MIC is 16 µM (≈ 3.35 µg/mL) against Staphylococcus aureus [1]; 16 µM (≈ 3.35 µg/mL) with Staphylococcus aureus [2]; 32 µM (≈ 6.7 µg/mL) in test [3]; over 32 µM with Streptococcus agalactiae; over 32 µM in the test on Enterococcus faecium; 32 µM (≈ 6.7 µg/mL) against Streptococcus pyogenes. Moreover, the MIC is 8 µM (≈ 1.68 µg/mL) against Staphylococcus aureus [4] and over 32 µM in the test with Streptococcus pneumoniae.
Regarding `CCN(CC)C(=S)SSC(C)C` [ISOPROPYL DIETHYLCARBAMO(DITHIOPEROXO)THIOATE], the MIC against Staphylococcus aureus [1] was over 32 µM; against Staphylococcus aureus [2], over 32 µM; in test [3], over 32 µM; against Streptococcus agalactiae, over 32 µM; against Enterococcus faecium it was over 32 µM; in the test on Streptococcus pyogenes it was 32 µM (≈ 7.15 µg/mL). Moreover, the values for the MIC against Staphylococcus aureus [4] and with Streptococcus pneumoniae were 32 µM (≈ 7.15 µg/mL) and over 32 µM, respectively.
Take `CCN(CC)C(=S)SSc1ccccc1`: the MIC in the test with Staphylococcus aureus [1] was 16 µM (≈ 4.12 µg/mL); against Staphylococcus aureus [2] it was 32 µM (≈ 8.24 µg/mL); in test [3], 16 µM (≈ 4.12 µg/mL); in the test with Streptococcus agalactiae it was over 32 µM; with Enterococcus faecium, over 32 µM; in the test on Streptococcus pyogenes it was over 32 µM. Also, the minimal inhibitory concentration (MIC) against Staphylococcus aureus [4] was 16 µM (≈ 4.12 µg/mL); against Streptococcus pneumoniae, over 32 µM.
Turning to `O=C(O)c1cn(C2CC2)c2cc(N3CCNCC3)c(F)cc2c1=O` [CIPROFLOXACIN], the MIC in the test on Yersinia pestis [5] was at most 0.5 µM; against Proteus mirabilis it was at most 0.5 µM; against Rhodococcus erythropolis, at most 0.5 µM; with Corynebacterium striatum, over 32 µM; with Vibrio cholerae it was at most 0.5 µM; against Salmonella typhi, at most 0.5 µM. Further, the MIC against Francisella tularensis is at most 0.5 µM; against Yersinia pestis [6], at most 0.5 µM; against Citrobacter freundii, at most 0.5 µM; in the test on Acinetobacter baumannii it was at most 0.5 µM; against Escherichia coli, at most 0.5 µM; against Burkholderia multivorans, 8 µM (≈ 2.65 µg/mL). Besides, in test [7], the MIC is at most 0.5 µM.
As to `CCN(CC)C(=S)SSC1CCCC1`, the MIC in the test on Staphylococcus aureus [1] was 32 µM (≈ 7.98 µg/mL); with Staphylococcus aureus [2], 32 µM (≈ 7.98 µg/mL); in test [3] it was 32 µM (≈ 7.98 µg/mL); against Streptococcus agalactiae, over 32 µM; with Enterococcus faecium it was over 32 µM; with Streptococcus pyogenes it was 32 µM (≈ 7.98 µg/mL). Further, the MIC against Staphylococcus aureus [4] was 16 µM (≈ 3.99 µg/mL); with Streptococcus pneumoniae it was over 32 µM.
For the compound `CCN(CC)C(=S)SSCC(C)C`, the MIC against Staphylococcus aureus [1] is over 32 µM; in the test with Staphylococcus aureus [2], over 32 µM; in test [3] it was over 32 µM; against Streptococcus agalactiae, over 32 µM; with Enterococcus faecium it was over 32 µM; against Streptococcus pyogenes, 32 µM (≈ 7.6 µg/mL). For the same compound, the MIC in the test with Staphylococcus aureus [4] and against Streptococcus pneumoniae was over 32 µM each time.

The values above are taken from ChEMBL document CHEMBL4219167, “Disulfiram-based disulfides as narrow-spectrum antibacterial agents” (Bioorg Med Chem Lett, 2018).
